Columns and labels:
[1] = test system: S. typhimurium strain TA98; experiment: Ames/Salmonella mutagenicity assay; type: cell-based, Salmonella typhimurium; details: with and without metabolic activation (S9), 16.7 to 77.5 μM
Method in brief: (§1)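 Microsuspension protocol: overnight cultures (1 × 10^9 cells/mL) concentrated 10× by centrifugation, then exposed to five concentrations (TA100 6.7–30.9 μM; TA98 16.7–77.5 μM), with or without S9, 90 min at 37 °C. Plated in histidine/biotin top agar on minimal glucose agar; his+ revertants counted after 48 h at 37 °C. DMSO negative control; MI = treated/control revertants, MI ≥ 2 mutagenic.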

[2] = test system: P. falciparum chloroquine-resistant (W2) strain; experiment: In vitro schizonticidal activity, ELISA antiHRPII assay; type: cell-based, Plasmodium falciparum; details: for SI (selectivity index) P.f. W2: SI = IC50 WI-26-VA4/IC50 P. falciparum strain W2
Method in brief: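 W2 parasites grown in human erythrocytes in RPMI 1640 with human plasma, sorbitol-synchronized, plated at 0.05% parasitemia and 1.5% hematocrit. Triplicate drug dilutions for 72 h, freeze-thaw, anti-HRPII ELISA; IC50 is the mean of three assays. WI-26-VA4 fibroblasts: 1:10 serial dilutions (0.1% DMSO), 48 h, MTT read at 550 nm, triplicate. SI = fibroblast IC50 / W2 IC50.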

[3] = test system: RKO-AS45-1 human cell line; experiment: Alkaline comet assay; type: cell-based; details: 17.7 μM vs 2.5 μM
[4] = test system: RKO-AS45-1 human cell line; experiment: CBMN; type: cell-based; details: 2.5 to 17.7 μM
[5] = test system: P. falciparum chloroquine-sensitive (3D7) strain; experiment: In vitro schizonticidal activity, ELISA antiHRPII assay; type: cell-based, Plasmodium falciparum; details: for IC50: Plasmodium falciparum, 3D7, 72 h, read-out: IC50 (μM) ± SD P.f. 3D7
[6] = test system: human lung fibroblast cell line WI-26-VA4; experiment: In vitro cytotoxicity test, MTT colorimetric assay; type: cell-based; details: WI26VA4, 48 h, read-out: IC50 (μM) ± SD Wi-26VA4
[7] = test system: S. typhimurium strain TA100; experiment: Ames/Salmonella mutagenicity assay; type: cell-based, Salmonella typhimurium; details: with and without metabolic activation (S9), 6.7 to 30.9 μM
Method in brief: as §1

FCCCCCCCCCCOCCCc1cccnc1 [Compound 7, 3-(3-((10-Fluorodecyl)oxy)propyl)pyridine]
induction of gene mutations (Ames) [1]: not able to induce gene mutations | increase of in vitro antimalarial activity compared to compound 5c ([2]; P. falciparum W2): 5.8 fold | SI (selectivity index) P.f. W2 [2]: 11.2 | genotoxic concentration relative to IC50 against P. falciparum [3]: about seven times higher | nuclear division index (NDI) [4]: None of the concentrations assessed affected the nuclear division index (NDI) values | frequency of micronuclei ([4]; 3 h exposure): altered only at concentrations higher than the IC50 | IC50 [5]: 2.3 ± 0.15 µM | SI (selectivity index) P.f. 3D7 ([5]; SI = IC50 WI-26-VA4/IC50 P. falciparum strain 3D7): 12.2 | IC50 [6]: 28.2 ± 3.7 µM | induction of gene mutations (Ames) [7]: not able to induce gene mutations

CCN(CC)CCCC(C)Nc1ccnc2cc(Cl)ccc12 (stereo not shown) [CQ, chloroquine, reference compound]
SI (selectivity index) P.f. W2 [2]: >250 | IC50 [5]: 0.18 ± 0.05 µM | IC50 [6]: > 100 µM

Reference: publication PMC6045394 (ACS Omega, 2017)
